An excerpt weighted towards active compounds, which were near 9.8% of everything screened.
PMI act: activators of human phosphomannose isomerase; P34949; 190,000 compounds, 0.005% hits; purified human PMI, coupled resazurin fluorescence, 20 min; active compounds read high; 1 = vehicle control, 0 substrate-free wells; activation factor at 20 µM;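 active = activation factor of 2 or more at 20 µM, relative to plate controls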
WT yeast gro inh: growth inhibition of WT yeast, mitochondrial fusion screen. mitochondrial fusion phenotypic screen, WT strain. 190,000 compounds, 2.1% hits. inhibition, % at 10 µM; in the data active = inhibition above about 58%; tested in S. cerevisiae
L major viab: Leishmania major promastigote growth inhibition; Leishmania major promastigotes, resazurin fluorescence viability; inhibition, % at 10 µM; 200,000 compounds, 9% hits; in the data active = inhibition above about 50%;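 note: promastigotes grown with compound for 44 hours at 28 °C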
Calpain2 inh: blocks pig calpain II enzyme activity; purified calpain II, fluorogenic peptide substrate, 30 min; 220,000 compounds, 0.37% hits; inhibition, % at 16 µM; AID 1236;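 active = inhibition above about 50%, limit read from the data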
Rad51 HR inh: Rad51 (human) homologous recombination inhibition. Q06609. 200,000 compounds, 0.085% hits. AID 1385. hRad51 DNA strand exchange, fluorescence dequenching. inhibition, % at 10 µM;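 active = inhibition above 40% at the single screening dose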
Target sequence (Q06609 whole entry, looked up): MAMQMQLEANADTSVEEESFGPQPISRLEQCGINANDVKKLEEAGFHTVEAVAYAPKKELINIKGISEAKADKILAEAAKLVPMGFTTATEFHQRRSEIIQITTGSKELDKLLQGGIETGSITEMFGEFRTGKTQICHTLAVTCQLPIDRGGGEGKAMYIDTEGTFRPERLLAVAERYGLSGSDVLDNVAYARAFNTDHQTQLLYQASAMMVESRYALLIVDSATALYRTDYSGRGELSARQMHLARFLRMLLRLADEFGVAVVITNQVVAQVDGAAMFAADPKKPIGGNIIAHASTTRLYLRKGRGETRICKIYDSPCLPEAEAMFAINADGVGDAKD
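Read-out basis: percent inhibition relative to plate controls and blanks / Assay system: human Rad51 nucleoprotein filaments preassembled on unlabelled ssDNA / Timing: filaments 15 min 37 °C, then compound 30 min / Control set: per-plate controls and blanks / Technique: fluorescence dequenching at 485/520 nm / Compound: 10 µM final, single point / Also added: Fluorescein- and BHQ1-tagged 47-mer duplex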
PMI act hi M6P: activators of human phosphomannose isomerase at near-saturating mannose 6-phosphate; AID 1216; P34949; activation factor at 20 µM; 190,000 compounds, 0.34% hits; coupled PMI enzyme assay, resazurin fluorescence, 20 min; active compounds read high; 1 = untreated enzyme, 0 = substrate-free blank;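 active = activation factor of 2 or more at 20 µM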
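Test system: Human PMI in coupled enzyme assay | Input: 15 ng/mL PMI | Medium: HEPES-buffered pH 7.4 with magnesium and detergent | Compound: One concentration, 20 µM, in 1% DMSO | Incubation: Enzyme reaction with compound 20 min at room temperature | Detection: Diaphorase-driven resazurin-to-resorufin fluorescence, excitation 544, emission 590 nm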
Numbers stand for hits; i = inactive; nt = not tested or not shown.

SMILES	PMI act	WT yeast gro inh	L major viab	Calpain2 inh	Rad51 HR inh	PMI act hi M6P
O=C(CCCN1CCC(O)(c2ccc(Cl)cc2)CC1)c1ccc(F)cc1	i	i	97	i	i	i
CCOc1ccc(NS(=O)(=O)c2ccc3c(c2)oc(=O)n3C)cc1	i	i	i	i	i	i
CCC(C)(NC=O)C(=O)Nc1c(C)cccc1C (stereo not drawn)	nt	nt	nt	i	i	nt
OCCC1CN(Cc2nc3ccccc3s2)CCN1C1CCCC1 (stereo not drawn)	i	i	67	i	i	i
O=C1c2ccccc2C(=O)N1c1nc2nccc(-c3ccccc3)n2n1	i	i	i	i	i	i
COc1ccc(/C=N/NC(=O)CNC(=O)c2ccc(S(=O)(=O)N3CCOCC3)cc2)c(OC)c1	i	i	i	i	i	i
CCOc1ccc(NCc2nnc(SCc3ccc(Cl)cc3)n2-c2ccccc2)cc1	i	60.3	i	i	i	i
O=C(CCCN1C(=O)/C(=C/c2ccccc2Cl)SC1=S)NNC(=O)c1ccccc1Cl	i	i	67	i	i	i
COc1ccc(C2CCCN2C(=S)Nc2cccc(C)c2C)cc1OC (stereo not drawn)	i	i	i	i	nt	i
COCCCC1CCN(C(=O)CCc2nnc(CCCCc3ccccc3)o2)CC1	i	i	i	i	i	i
Nc1nc(N)c2c(n1)CCCC2	nt	nt	nt	i	i	nt
CC(C)(C)n1nnnc1C(c1cccnc1)N(Cc1ccccc1)Cc1ccco1 (stereo not drawn)	i	i	85	i	nt	i
CCC(C)C(=O)Nc1ccc(OC)cc1[N+](=O)[O-] (stereo not drawn)	i	i	53.4	i	i	i
OCCNCCCCSc1ccc(Cl)cc1	i	i	96	i	nt	i
CC(=O)Nc1ccc(NC(=O)C/C(C)=N/NC(N)=S)cc1	i	i	i	i	i	i
CCOC(=O)Cn1c(=O)oc2cc(S(=O)(=O)N3CCc4ccccc43)ccc21	i	i	60	i	i	i
COc1ccc(/C=C(\NC(=O)c2ccccc2)C(=O)NC2CCS(=O)(=O)C2)cc1 (stereo not drawn)	nt	nt	nt	i	i	nt
CCOc1ccccc1C(=O)N[C@H](C(=O)OCc1cc([N+](=O)[O-])cc2c1OCOC2)C(C)C	i	i	i	i	i	i
CC12CN3CC(C)(CN(C1)C3c1ccc(F)cc1)C2 (stereo not drawn)	i	i	i	i	i	i
COc1ccc(CCNC(=O)COC(=O)CCC(=O)c2ccc(F)cc2)cc1	i	i	i	i	i	i
Cc1ccc(CNC(=O)CSc2nc3c(sc4ccccc43)c(=O)n2CCCN2CCCC2)cc1	i	i	100.5	i	42.7	i
Cc1ccccc1C(=O)NC(=S)Nc1ccc(S(=O)(=O)N(C)c2ccccc2)cc1	i	i	100.0	i	i	i
CCc1ccc(NC(=O)Cn2cccc2)cc1	i	i	i	i	i	i
Cc1c(-c2ccncc2)oc2ccc(Br)cc2c1=O	i	i	i	i	i	i
CNC(=S)N1CCC(NC(=O)C(Cc2ccccc2)NC(C)=O)CC1 (stereo not drawn)	i	i	i	i	i	i
SMILES	PMI act	WT yeast gro inh	L major viab	Calpain2 inh	Rad51 HR inh	PMI act hi M6P
CC(NC(=O)COC(=O)/C=C/c1ccco1)c1ccccc1 (stereo not drawn)	i	i	i	i	i	i
CC(=O)Nc1ccc(-c2nnn(CC(=O)Nc3ccc4c(c3)OCO4)n2)cc1Cl	i	i	i	i	i	i
O=c1c(F)cn(C2CCCO2)c(=O)n1Cc1ccc(Cl)cc1 (stereo not drawn)	i	i	i	i	nt	i
Cc1c2oc3c(C)ccc(C(=O)N[C@@H]4C(=O)N[C@H](C(C)C)C(=O)N5CCC[C@H]5C(=O)N(C)CC(=O)N(C)[C@@H](C(C)C)C(=O)O[C@@H]4C)c3nc-2c(C(=O)N[C@@H]2C(=O)N[C@H](C(C)C)C(=O)N3CCC[C@H]3C(=O)N(C)CC(=O)N(C)[C@@H](C(C)C)C(=O)O[C@@H]2C)c(N)c1=O	nt	nt	nt	nt	i	nt
CCC1CCCCN1CCCn1c(=S)[nH]c2ccccc2c1=O (stereo not drawn)	i	i	97	i	nt	i
CC(=O)c1ccc(NC(=O)c2noc(C(C)C)c2[N+](=O)[O-])cc1	i	i	i	95	nt	i
Cc1ccc(N2CCN(c3ccc(C)cc3)C2c2cccnc2)cc1	i	i	86	i	i	i
COC(=O)[C@H](Cc1ccccc1)NC(=O)O[C@H]1C(=O)c2ccc(OC)cc2O[C@@H]1c1ccc2c(c1)OCO2	i	62	i	i	i	i
O=C(c1cccc(S(=O)(=O)N2CCc3ccccc3C2)c1)N1CCN(c2ccc(O)cc2)CC1	i	i	65	i	i	i
CCCn1c(=N)n(CCOc2ccc(OC)cc2)c2ccccc21	i	i	94	i	nt	i
CC(C)=C1C2CCC1C1C(=O)N(NC(=O)COc3ccc(Cl)c(C)c3)C(=O)C21 (stereo not drawn)	i	i	75.7	i	i	i
CCc1nc2ccccc2c(C(=O)OCC(=O)NC(=O)c2cccn2C)c1C	nt	nt	nt	i	nt	nt
CC1CC(NC(=O)C2(C)CC2(Cl)Cl)CC(C)(C)C1 (stereo not drawn)	i	i	55	i	i	i
CC1(C)CC(=O)C2=C(C1)OC1=C(C(=O)CC(C)(C)C1)C2(C)C	i	i	i	i	i	i
C/C(=N\NC(N)=O)c1ccccc1Cl	nt	nt	nt	i	i	nt
COc1ccccc1C(=O)Nc1ccc(C(=O)c2ccccc2)cc1	i	i	i	67	i	i
COc1ccc(/C=C/c2cc(-c3ccc(C)cc3)o[n+]2C)cc1	i	58	101	i	i	i
Cc1ccccc1N1CN(Cc2ccco2)CNC1=S	i	i	i	i	i	i
CC1CCN(C(=O)CSCC(=O)Nc2nc(-c3cccs3)cs2)CC1	i	i	i	i	i	i
CC(C)c1ccc(NC(=S)N2CCCC(c3ccc(F)cc3)=N2)cc1	nt	nt	nt	i	i	nt
CCN(CC)S(=O)(=O)c1cccc(NC(=O)Nc2cccc(C(F)(F)F)c2)c1	i	i	100	i	i	i
COc1ccc(OC)c(NC(=O)c2ccno2)c1	i	i	i	i	i	i
COc1ccc(NC(=O)C(NC(=O)c2ccc(=O)[nH]c2)c2ccc(OC)cc2)cc1 (stereo not drawn)	i	i	i	i	nt	i
CCOC(=O)C[N+]1(C)CCN(C(C)=O)CC1	i	i	i	i	i	i
O=C(CSc1nncc2ccccc12)N1CCCCC1	i	i	i	i	i	i
CC1CC(C)CN(S(=O)(=O)c2ccc(C(=O)Nc3sccc3C(N)=O)cc2)C1 (stereo not drawn)	i	i	i	i	i	i
O=C(Nc1nnc(SCc2ccc(F)cc2)s1)C1CC(=O)N(Cc2ccccc2)C1 (stereo not drawn)	i	i	54	i	i	i
COc1ccc(-n2c(C)cc(-c3csc(NC(=O)c4ccc(S(=O)(=O)N(C)C)cc4)n3)c2C)cc1	i	i	63	i	i	i
S=C(Nc1ccc(Oc2ccccc2)cc1)NC1CCCCC1	i	60.7	i	i	i	i
CCOC(=O)c1c(N)sc(C(=O)Nc2ccccc2F)c1C	i	i	i	i	i	i
